The text below walks through data of ChEMBL document CHEMBL5316316, “Designing Synthetic, Sulfated Glycosaminoglycan Mimetics That Are Orally Bioavailable and Exhibiting In Vivo Anticancer Activity” (J Med Chem, 2023).

Data set [1] has as its system HT-29. In words: Cytotoxicity against human HT-29 cells assessed as reduction in cell viability incubated for 60 to 72 hrs by MTT assay. Format: toxicity, cell-based. Conditions: time 60-72 hrs. In outline:
(§1)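 HT-29 monolayer cells were seeded at about 2.5 × 10^3 per well in DMEM:F12 with 10% FBS and incubated overnight at 37 °C, 5% CO2. Compound was added for 60–72 h. MTT (5 mg/mL in PBS) was added for 2–3 h, crystals were dissolved in DMSO and absorbance read at 590 nm. Results are percent of vehicle control, at least three replicates.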
(In general: Tetrazolium dyes change colour on reduction, which living cells bring about.)

Data set [2] is described as follows: Cytotoxicity against human HT-29 cells assessed as inhibition of spheroid growth. Conditions: HT-29 cell spheroids.
Data set [3] deals with HT-29. In words: Antitumor activity against human HT-29 cells xenografted in NCR nude mouse assessed as increase in proportion of CSC at 25 mg/kg, ip administered for 3 weeks in presence of oxaliplatin by flow cytometry analysis (reference value: 11.37 %). Format: functional. The essentials: (§2)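 HT-29 cells (1×10^6 bulk, or 1×10^5 FACS-sorted CD133+/CXCR4+) injected subcutaneously into NCr nude mice. Once tumors were palpable (>50 mm3), 5-fluorouracil 25 mg/kg plus oxaliplatin 2 mg/kg given IP weekly for 3 weeks, then mice randomized for further treatment. Tumor volume by Vernier caliper three times weekly. Ex vivo xenograft cells were digested with collagenase IV and assessed for 1°–4° spheroids (50–150 μm) and for Dual Hi/LGR5+ cells by flow cytometry.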
(In general: Xenograft models place foreign cells or tissue in a host animal.)

The test system of data set [4] is HT-29. In words: Antitumor activity against human HT-29 cells xenografted in NCR nude mouse assessed as spheroid formation at 25 mg/kg, ip administered for 3 weeks in presence of oxaliplatin. The format is functional, organism-based. The essentials: as §2
In data set [5] the test system is HT-29. In words: Antitumor activity against human HT-29 cells xenografted in NCR nude mouse assessed as reduction in tumor volume at 25 mg/kg, ip administered for 3 weeks in presence of oxaliplatin by vernier caliper method. The format is functional, organism-based. The essentials: as §2
The subject of data set [6] is HT-29. In words: Antitumor activity against human HT-29 cells xenografted in NCR nude mouse assessed as increase in number of spheroids at 25 mg/kg, ip administered for 3 weeks in presence of oxaliplatin. The format is functional, organism-based. The essentials: as §2
The test system of data set [7] is HT-29. In words: Cytotoxicity against human HT-29 cells assessed as reduction in cell viability at 400 uM incubated for 60 to 72 hrs by MTT assay. To be noted: ht-29, 400 µM, time 60-72 hrs. Format: toxicity, cell-based. The essentials:
as §1

Data set [8] concerns HT-29. In words: Antitumor activity against human HT-29 cells xenografted in NCR nude mouse assessed as decrease in LGR5 expression at 100 mg/kg, ip administered 3 times a week for 4.6 weeks by Western blot analysis. The format is functional, organism-based. The essentials:
(§3)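 Mice were randomized to 100 mg/kg IP three times/week for 4.6 weeks (14 doses). Tumors (n = 2/group) were dissociated and analysed by Western blot for LGR5, DCAMLK1 and BMI-1, and by flow cytometry for CD133+/CXCR4+ cells.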

The test system of data set [9] is Plasma. In words: Anticoagulant activity in human plasma assessed as prolongation of activated partial thromboplastin time by measuring concentration required to double APTT incubated for 4 mins by coagulometer analysis. Format: functional, cell-free. The essentials:
(§4)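 Pooled normal citrated human plasma (90 μL) mixed with 10 μL compound and 100 μL prewarmed ellagic acid APTT reagent, incubated 4 min at 37 °C, then recalcified with 100 μL prewarmed 25 mM CaCl2. Clot time read on a fibrometer (one-stage recalcification). Water blank gave the baseline. Concentration doubling APTT came from a quadratic trend-line fit.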

Data set [10] deals with HT-29. In words: Antitumor activity against human HT-29 cells xenografted in NCR nude mouse assessed as decrease in BMI-1 expression at 100 mg/kg, ip administered 3 times a week for 4.6 weeks by Western blot analysis. The format is functional, organism-based. In outline:
as §3

Data set [11] relates to HT-29. In words: Antitumor activity against human HT-29 cells xenografted in NCR nude mouse assessed as decrease in DCAMKL1 expression at 100 mg/kg, ip administered 3 times a week for 4.6 weeks by Western blot analysis. Format: functional, organism-based. In outline:
as §3

For data set [12], the system named is Plasma. In words: Anticoagulant activity in pooled human plasma assessed as prolongation of activated partial thromboplastin time incubated for 4 mins by coagulometer analysis. The format is functional, cell-free. The essentials: as §4
Data set [13] deals with HT-29. In words: Anticancer activity against human HT-29 cells assessed as inhibition of LGR5 expression level. The format is functional, cell-based.
Data set [14] has as its system HT-29. In words: Anticancer activity against human HT-29 cells assessed as inhibition of CXCR4+ expression level. The format is functional, cell-based.
Data set [15] relates to HT-29. In words: Antitumor activity against human HT-29 cells xenografted in NCR nude mouse assessed as reduction in tumor growth at 100 mg/kg, ip administered 3 times a week for 3 weeks. Format: functional, organism-based.
The test system of data set [16] is Plasma. In words: Anticoagulant activity in pooled human plasma assessed as prolongation of activated partial thromboplastin time at 900 uM incubated for 4 mins by coagulometer analysis. Format: functional. The essentials: as §4
Data set [17] deals with HT-29. In words: Anticancer activity against human HT-29 cells assessed as inhibition of DCAMLK1 expression level. Format: functional, cell-based.
In data set [18] the test system is HT-29. In words: Anticancer activity against human HT-29 cells assessed as inhibition of CD133+ expression level. The format is functional, cell-based.
The subject of data set [19] is HT-29. In words: Cytotoxicity against human HT-29 cells assessed as reduction in cell viability at 100 uM incubated for 60 to 72 hrs by MTT assay. Format: toxicity, cell-based. Conditions: ht-29, 100 µM, time 60-72 hrs. The essentials: as §1
The next data set has as its system Mus musculus. In words: Antithrombotic activity in ICR mouse model of tail-bleeding assessed as increase in blood loss at 100 mg/kg, iv.

The source made the active and inactive calls. No cut-off for these calls is given here.

One may read the IC50 as the point on the concentration scale where inhibition reaches its midpoint. For the compound `O=c1c(OS(=O)(=O)[O-])c(-c2ccc(OS(=O)(=O)[O-])c(OS(=O)(=O)[O-])c2)oc2cc(OS(=O)(=O)[O-])cc(OCC3CCC(COc4cc(OS(=O)(=O)[O-])cc5oc(-c6ccc(OS(=O)(=O)[O-])c(OS(=O)(=O)[O-])c6)c(OS(=O)(=O)[O-])c(=O)c45)CC3)c12.[Na+].[Na+].[Na+].[Na+].[Na+].[Na+].[Na+].[Na+]` (stereo unspecified), in the data set with HT-29 [1], the Activity result was “Non-Toxic”. Also, the IC50 in data set [2] came out at 4 µM.
With `O=c1[nH]cc(F)c(=O)[nH]1` [FLUOROURACIL], the Activity with HT-29 [3] was 26.4%. For the same compound, the outcome in the data set with HT-29 [4], in the data set on HT-29 [5] and in the data set on HT-29 [6] was Active.
On to `CC(C)CCC[C@@H](C)[C@H]1CC[C@H]2[C@@H]3CC=C4C[C@@H](OCCCCCOc5cc(-c6oc7cc(OS(=O)(=O)[O-])cc(OCCCOc8cc(OS(=O)(=O)[O-])cc9oc(-c%10ccc(OS(=O)(=O)[O-])c(OS(=O)(=O)[O-])c%10)c(OS(=O)(=O)[O-])c(=O)c89)c7c(=O)c6OS(=O)(=O)[O-])ccc5OS(=O)(=O)[O-])CC[C@]4(C)[C@H]3CC[C@]12C.[Na+].[Na+].[Na+].[Na+].[Na+].[Na+].[Na+]`, for which the values for the Activity entry in the data set with HT-29 [7] and in the data set with Plasma [12] were “Toxic” and “Dose-Dependent Effect”, respectively. Besides, the IC50 in data set [2] stood at 11.5 µM. In addition, the result in the data set on HT-29 [8], with Plasma [9], in the data set on HT-29 [10] and in the data set with HT-29 [11] was Active.
`O=c1cc(-c2ccc(OS(=O)(=O)[O-])cc2)oc2cc(OS(=O)(=O)[O-])cc(OCC3CCC(COc4cc(OS(=O)(=O)[O-])cc5oc(-c6ccc(OS(=O)(=O)[O-])cc6)cc(=O)c45)CC3)c12.[Na+].[Na+].[Na+].[Na+]` (stereo unspecified): in the data set on HT-29 [1], the Activity result is “Non-Toxic”. For the same compound, the IC50 in data set [2] was determined as 46 µM.
As to `O=c1c(OS(=O)(=O)[O-])c(-c2ccc(OS(=O)(=O)[O-])cc2OS(=O)(=O)[O-])oc2cc(OS(=O)(=O)[O-])cc(OCC3CCC(COc4cc(OS(=O)(=O)[O-])cc5oc(-c6ccc(OS(=O)(=O)[O-])cc6OS(=O)(=O)[O-])c(OS(=O)(=O)[O-])c(=O)c45)CC3)c12.[Na+].[Na+].[Na+].[Na+].[Na+].[Na+].[Na+].[Na+]` (stereo unspecified), the Activity entry in the data set with HT-29 [1] was “Non-Toxic”. The IC50 in data set [2] stood at 17.9 µM.
Take `O=c1c(OS(=O)(=O)[O-])c(-c2ccc(OS(=O)(=O)[O-])c(OS(=O)(=O)[O-])c2)oc2cc(OS(=O)(=O)[O-])cc(OCCCOc3cc(OS(=O)(=O)[O-])cc4oc(-c5ccc(OS(=O)(=O)[O-])c(OS(=O)(=O)[O-])c5)c(OS(=O)(=O)[O-])c(=O)c34)c12.[Na+].[Na+].[Na+].[Na+].[Na+].[Na+].[Na+].[Na+]`: the outcome in the data set with HT-29 [13], with HT-29 [14], in the data set on HT-29 [15], with HT-29 [17] and in the data set on HT-29 [18] was Active. Besides, the figures for the Activity entry in the data set with HT-29 [1] and in the data set with Plasma [12] were “Non-Toxic” and “Dose-Dependent Effect”, respectively. In addition, the IC50 in data set [2] came to 29.6 µM. Also, in the data set on Plasma [16], the APTT came to 68 s.
For the compound `CC(C)CCC[C@@H](C)[C@H]1CC[C@H]2[C@@H]3CC=C4C[C@@H](OCCCCCCCCOc5cc(-c6oc7cc(OS(=O)(=O)[O-])cc(OCCCOc8cc(OS(=O)(=O)[O-])cc9oc(-c%10ccc(OS(=O)(=O)[O-])c(OS(=O)(=O)[O-])c%10)c(OS(=O)(=O)[O-])c(=O)c89)c7c(=O)c6OS(=O)(=O)[O-])ccc5OS(=O)(=O)[O-])CC[C@]4(C)[C@H]3CC[C@]12C.[Na+].[Na+].[Na+].[Na+].[Na+].[Na+].[Na+]`, in data set [2], the IC50 is 0.8 µM. Besides, the result in the data set on Plasma [9] and in the data set with Mus musculus was Active. Further, the Activity result with HT-29 [19] is “Toxic”; in the data set with Plasma [12], “Dose-Dependent Effect”.
